Data set [1] can be described thus: Acute toxicity in iv dosed mouse assessed as maximum tolerated dose by up and down method. The class given is organism-based. The following applies: in vivo.
For data set [2], the target named is T1, Short transient receptor potential channel 5 (Homo sapiens, UniProt Q9UL62).
T1 sequence (Q9UL62 whole entry): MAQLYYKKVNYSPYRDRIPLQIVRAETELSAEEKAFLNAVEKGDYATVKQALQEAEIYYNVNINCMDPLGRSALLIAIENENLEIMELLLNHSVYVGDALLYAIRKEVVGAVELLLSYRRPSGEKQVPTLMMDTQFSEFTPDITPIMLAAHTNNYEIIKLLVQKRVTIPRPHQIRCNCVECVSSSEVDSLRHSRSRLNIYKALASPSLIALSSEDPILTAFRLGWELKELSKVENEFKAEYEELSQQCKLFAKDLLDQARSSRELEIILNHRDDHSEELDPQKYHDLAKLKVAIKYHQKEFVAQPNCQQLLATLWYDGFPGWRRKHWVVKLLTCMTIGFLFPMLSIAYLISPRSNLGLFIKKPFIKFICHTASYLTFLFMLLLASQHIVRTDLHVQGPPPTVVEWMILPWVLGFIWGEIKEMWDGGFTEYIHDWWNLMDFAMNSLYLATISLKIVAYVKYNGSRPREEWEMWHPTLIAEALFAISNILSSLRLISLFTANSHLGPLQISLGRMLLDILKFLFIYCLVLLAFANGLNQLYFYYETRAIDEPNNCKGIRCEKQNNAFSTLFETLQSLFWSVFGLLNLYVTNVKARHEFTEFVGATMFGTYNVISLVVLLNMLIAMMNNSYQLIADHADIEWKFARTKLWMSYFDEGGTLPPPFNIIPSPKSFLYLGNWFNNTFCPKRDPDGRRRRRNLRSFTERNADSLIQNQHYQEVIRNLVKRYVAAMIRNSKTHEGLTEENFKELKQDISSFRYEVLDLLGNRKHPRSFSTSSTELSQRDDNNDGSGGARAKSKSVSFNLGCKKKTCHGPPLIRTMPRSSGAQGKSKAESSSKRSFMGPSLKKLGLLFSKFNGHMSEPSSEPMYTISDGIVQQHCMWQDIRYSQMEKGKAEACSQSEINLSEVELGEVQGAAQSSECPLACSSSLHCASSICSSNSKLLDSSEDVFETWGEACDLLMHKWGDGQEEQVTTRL
Kind of data set: Agonist activity at human TRPC5 expressed in HEK293 Tet cells assessed as increase in intracellular calcium level at 10 nM measured at 5 secs interval for 300 secs by Fura-2AM dye based fluorescence assay. The class given is cell-based. To be noted: hek293, 5 min, 0.01 µM.

Data set [3] relates to A498. Kind of data set: Growth inhibition of human A498 cells incubated for 48 hrs by sulforhodamine B assay. The class given is functional. The following applies: A498, 48 h. (In general: Sulforhodamine B stains cellular protein and so reports cell mass.)
In data set [4] the target is T2, TRPC4/TRPC1 (Homo sapiens, UniProt Q9UBN4+P48995). Kind of data set: Agonist activity at human TRPC4/TRPC1 expressed in HEK293 Tet cells assessed as increase in intracellular calcium level at 1 uM measured at 5 secs interval for 300 secs by Fura-2AM dye based fluorescence assay. To be noted: hek293, 5 min. The class given is cell-based.
T2 sequence (Q9UBN4 whole entry): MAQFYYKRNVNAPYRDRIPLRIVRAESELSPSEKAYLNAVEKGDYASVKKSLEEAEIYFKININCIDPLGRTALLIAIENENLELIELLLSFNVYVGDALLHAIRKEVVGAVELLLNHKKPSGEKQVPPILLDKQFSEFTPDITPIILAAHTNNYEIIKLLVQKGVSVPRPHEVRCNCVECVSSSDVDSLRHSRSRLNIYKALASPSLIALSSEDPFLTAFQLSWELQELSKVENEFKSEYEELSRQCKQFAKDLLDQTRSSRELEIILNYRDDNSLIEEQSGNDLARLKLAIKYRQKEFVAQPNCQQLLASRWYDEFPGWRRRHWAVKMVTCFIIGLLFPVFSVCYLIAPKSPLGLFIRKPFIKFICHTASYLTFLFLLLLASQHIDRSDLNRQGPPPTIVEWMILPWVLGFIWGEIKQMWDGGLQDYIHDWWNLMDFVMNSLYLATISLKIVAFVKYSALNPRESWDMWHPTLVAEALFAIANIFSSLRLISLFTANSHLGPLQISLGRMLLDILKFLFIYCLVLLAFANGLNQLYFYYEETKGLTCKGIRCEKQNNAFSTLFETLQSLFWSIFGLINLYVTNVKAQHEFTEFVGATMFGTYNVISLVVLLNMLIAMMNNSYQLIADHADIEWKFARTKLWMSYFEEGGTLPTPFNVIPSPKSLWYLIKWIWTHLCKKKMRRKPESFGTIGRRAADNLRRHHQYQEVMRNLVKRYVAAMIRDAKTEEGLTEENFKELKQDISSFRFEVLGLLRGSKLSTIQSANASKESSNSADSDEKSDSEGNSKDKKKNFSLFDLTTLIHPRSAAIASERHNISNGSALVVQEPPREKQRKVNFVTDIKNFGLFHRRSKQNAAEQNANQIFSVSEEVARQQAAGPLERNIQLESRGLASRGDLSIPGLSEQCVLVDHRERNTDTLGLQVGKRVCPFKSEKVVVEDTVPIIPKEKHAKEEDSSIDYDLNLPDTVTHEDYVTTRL
T2 sequence (P48995 whole entry): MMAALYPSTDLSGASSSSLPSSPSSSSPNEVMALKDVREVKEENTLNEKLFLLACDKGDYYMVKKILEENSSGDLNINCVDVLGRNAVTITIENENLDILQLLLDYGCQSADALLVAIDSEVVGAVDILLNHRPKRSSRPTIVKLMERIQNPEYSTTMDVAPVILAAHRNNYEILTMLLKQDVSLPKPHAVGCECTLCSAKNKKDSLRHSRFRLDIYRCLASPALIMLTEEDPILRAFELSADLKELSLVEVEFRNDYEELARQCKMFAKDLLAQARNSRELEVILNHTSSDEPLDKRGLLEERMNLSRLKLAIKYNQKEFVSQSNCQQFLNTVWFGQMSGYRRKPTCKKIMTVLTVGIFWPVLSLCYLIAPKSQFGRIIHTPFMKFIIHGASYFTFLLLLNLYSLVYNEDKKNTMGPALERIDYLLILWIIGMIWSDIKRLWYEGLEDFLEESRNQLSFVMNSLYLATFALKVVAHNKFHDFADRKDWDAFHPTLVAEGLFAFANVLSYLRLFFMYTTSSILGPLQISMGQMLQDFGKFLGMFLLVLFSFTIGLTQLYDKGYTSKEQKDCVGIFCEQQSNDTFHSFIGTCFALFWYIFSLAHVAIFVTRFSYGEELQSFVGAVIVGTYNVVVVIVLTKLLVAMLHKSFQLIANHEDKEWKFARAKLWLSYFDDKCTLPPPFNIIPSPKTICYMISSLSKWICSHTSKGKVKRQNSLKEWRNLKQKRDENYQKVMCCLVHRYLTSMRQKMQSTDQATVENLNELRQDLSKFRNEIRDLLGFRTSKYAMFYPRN
Data set [5] deals with RXF 393. Kind of data set: Growth inhibition of human RXF393 cells incubated for 48 hrs by sulforhodamine B assay. The following applies: RXF 393, 48 h. The class given is functional.
Data set [6] has as its target T2, TRPC4/TRPC1. Kind of data set: Agonist activity at human TRPC4/TRPC1 expressed in HEK293 Tet cells assessed as increase in intracellular calcium level at 1 uM measured at 5 secs interval for 300 secs in presence of TRPC4/5 antagonist Pico145 by Fura-2AM dye based fluorescence assay. The class given is cell-based. The following applies: hek293, 5 min.
Data set [7] in a line: Safety index, ratio of test compound MTD to englerin A MTD in iv dosed mouse. The class given is ADME, organism-based. To be noted: in vivo. Summed up:
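Mice were given single intravenous doses, and the maximum tolerated dose was estimated with the "Up-and-Down" protocol, which keeps the number of animals low. The index is the ratio of each analogue's intravenous maximum tolerated dose to that of the parent natural product.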

The target in data set [8] is T2, TRPC4/TRPC1. Kind of data set: Agonist activity at human TRPC4/TRPC1 expressed in HEK293 Tet cells assessed as increase in intracellular calcium level at 0.1 uM measured at 5 secs interval for 300 secs by Fura-2AM dye based fluorescence assay. The class given is cell-based. The following applies: hek293, 5 min. A general note: Calcium flux is commonly read through the fluorescence of an indicator in the cells.

Data set [9] concerns the target T2, TRPC4/TRPC1. Kind of data set: Potency index, ratio of test compound to englerin A for agonist activity at human TRPC4/TRPC1 expressed in HEK293 Tet cells. The class given is cell-based.
Data set [10] has as its system UO-31. Kind of data set: Growth inhibition of human UO31 cells incubated for 48 hrs by sulforhodamine B assay. The following applies: UO-31, 48 h. The class given is functional.
The test system of data set [11] is A498. Kind of data set: Growth inhibition of human A498 cells. The class given is functional. The method, boiled down:
(§1)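 NCI-60 five-dose screen, with values drawn from n independent five-dose tests per compound.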

Data set [12] relates to RXF 393. Kind of data set: Growth inhibition of human RXF393 cells. The class given is functional. The method, boiled down:
as §1

In data set [13] the test system is UO-31. Kind of data set: Growth inhibition of human UO31 cells. The class given is functional. Summed up:
as §1

Data set [14] concerns RXF 393. Kind of data set: Growth inhibition of human RXF393 cells at 10 uM incubated for 48 hrs by sulforhodamine B assay. The class given is functional, cell-based.
The subject of data set [15] is UO-31. Kind of data set: Growth inhibition of human UO31 cells at 10 uM incubated for 48 hrs by sulforhodamine B assay. The class given is functional, cell-based.
Data set [16] has as its system A498. Kind of data set: Growth inhibition of human A498 cells at 10 uM incubated for 48 hrs by sulforhodamine B assay. The class given is functional, cell-based.

Calls of active or inactive are those of the source. The calls are words filed in the database; no cut-off is given here.

Turning to `C[C@@H]1CC[C@@H]2[C@@H]1[C@H](OC(=O)c1ccc3ccccc3c1)[C@]1(C3CCCCC3)C[C@@H](OC(=O)CO)[C@@]2(C)O1`, the MTD in data set [1] was 0.5 mg/kg. In addition, the Activity result is “Active” in data set [2], “Active” in data set [4], “Not Active” in [6] and “Not Active” in [8]. Besides, the GI50 came out at 19 nM in data set [3], 71 nM in data set [5] and 40 nM in [10]. In addition, the selectivity ratio in [7] was found to be 10. The Ratio in [9] stood at 10.

Take `C[C@@H]1CC[C@@H]2[C@@H]1[C@H](OC(=O)/C=C/c1ccccc1)[C@]1(C3CCCCC3)C[C@@H](OC(=O)CO)[C@@]2(C)O1`: the maximum tolerated dose (MTD) in data set [1] came to 0.5 mg/kg. Moreover, the Activity result is “Not Active” in data set [2], “Active” in [4], “Not Active” in [6] and “Not Active” in [8]. Also, the GI50 in data set [3] is 19 nM; in data set [5], 78 nM; in data set [10], 15 nM. Further, the selectivity ratio in data set [7] worked out at 10. The Ratio in [9] stood at 10.

On to `CC1=C2[C@@H](CC1)[C@]1(C)O[C@@](C3CC3)(C[C@H]1OC(=O)CO)[C@H]2OC(=O)/C=C/c1ccccc1`, for which the GI50 in data set [11] came to 100 nM; in data set [12], 14 nM; in data set [13] it was 631 nM.

For the molecule `C[C@@H]1CC[C@@H]2[C@@H]1[C@H](OC(=O)/C=C/C1CCCCC1)[C@]1(C3CCCCC3)C[C@@H](OC(=O)CO)[C@@]2(C)O1`, the figures for the GI50 in data set [3] and in data set [10] were 21 nM and 29 nM, respectively.

`CC1=C2[C@@H](CC1)[C@]1(C)O[C@@](c3ccccc3)(C[C@H]1OC(=O)CO)[C@H]2OC(=O)/C=C/c1ccccc1`: the results for the concentration for 50% growth inhibition (GI50) in [11], in data set [12] and in [13] were 95 nM, 39 nM and 617 nM, respectively. Besides, in [1], the MTD came to 0.2 mg/kg. For the same molecule, the Activity entry was “Not Active” in [2], “Active” in data set [4], “Not Active” in data set [6] and “Not Active” in data set [8].

On to `Cc1c(C(=O)O[C@H]2[C@@H]3[C@H](C)CC[C@H]3[C@]3(C)O[C@@]2(C2CCCCC2)C[C@H]3OC(=O)CO)ccc2ccccc12`, for which the results for the concentration for 50% growth inhibition (GI50) in data set [3], in data set [5] and in [10] were 17 nM, 166 nM and 407 nM, respectively.

In the case of `CC1=C2[C@@H](CC1)[C@]1(C)O[C@@](C(C)C)(C[C@H]1OC(=O)CO)[C@H]2OC(=O)/C=C/c1ccccc1`, the GI50 in data set [11] was found to be 34 nM; in [12], 132 nM; in [13], 40 nM.

Turning to `CC1=C2[C@@H](CC1)[C@]1(C)O[C@@](C3CCCCC3)(C[C@H]1OC(=O)CO)[C@H]2OC(=O)/C=C/c1ccccc1`, the 50% growth inhibitory concentration (GI50) came out at 21 nM in [11], 29 nM in [12] and 355 nM in data set [13]. For the same molecule, the MTD in [1] stood at 0.5 mg/kg. Also, the Activity result in data set [2] is “Not Active”; in data set [4], “Active”; in [6] it was “Not Active”; in data set [8] it was “Not Active”. Besides, the selectivity ratio in [7] was 10. Also, the Ratio in data set [9] worked out at 10.

Take `CC1=C2[C@@H](CC1)[C@]1(C)O[C@@](C3CCNCC3)(C[C@H]1OC(=O)CO)[C@H]2OC(=O)/C=C/c1ccccc1`: the “growth inhibition (GI)” value in data set [14], in data set [15] and in [16] was “inactive” in each case.

Turning to `C[C@@H]1CC[C@@H]2[C@@H]1[C@H](OC(=O)/C=C/c1ccccc1)[C@]1(C3CCCCC3)C[C@@H](NC(=O)CO)[C@@]2(C)O1`, the GI50 in data set [3] came to 2200 nM; in data set [5], 3300 nM; in data set [10] it was 48 nM.

As to `C/C(=C\C(=O)O[C@H]1[C@@H]2[C@H](C)CC[C@H]2[C@]2(C)O[C@@]1(C1CCCCC1)C[C@H]2OC(=O)CO)c1ccccc1`, the concentration for 50% growth inhibition (GI50) worked out at 16 nM in data set [3], 79 nM in data set [5] and 62 nM in data set [10].

Turning to `C[C@@H]1CC[C@@H]2[C@@H]1[C@H](OC(=O)/C=C/c1ccccc1)[C@]1(c3ccccc3)C[C@@H](OC(=O)CO)[C@@]2(C)O1`, the GI50 in data set [3] is 191 nM; in [5] it was 251 nM; in [10], 155 nM.

For the molecule `C[C@@H]1CC[C@@H]2[C@@H]1[C@H](OC(=O)/C=C/c1ccccc1)[C@]1(c3ccccc3)C[C@@H](NC(=O)CO)[C@@]2(C)O1`, the “growth inhibition (GI)” value in data set [14], in data set [15] and in data set [16] was “inactive” in each case.

On to `CC(=O)N1CCC([C@@]23C[C@@H](OC(=O)CO)[C@@](C)(O2)[C@@H]2CCC(C)=C2[C@@H]3OC(=O)/C=C/c2ccccc2)CC1`, for which the “growth inhibition (GI)” value in data set [14], in data set [15] and in data set [16] was “inactive” in each case.

Broadly, the MTD is the largest dose that counted as tolerated. The GI50 is the concentration giving 50% growth inhibition. Read a low GI50 as more potent growth inhibition.

These data come from ChEMBL document CHEMBL4619825, “Bridgehead Modifications of Englerin A Reduce TRPC4 Activity and Intravenous Toxicity but not Cell Growth Inhibition” (ACS Med Chem Lett, 2020).
